Experimental findings from ChEMBL document CHEMBL4190240, “Conventional and microwave-assisted synthesis of new 1H-benzimidazole-thiazolidinedione derivatives: A potential anticancer scaffold” (Eur J Med Chem, 2017) are described below.

The term IC50 denotes the midpoint of a concentration-inhibition curve.

Calls of active or inactive are those of the source. No cut-off for these calls is given here.

Data set [1] concerns PC-3. Description: Cytotoxicity against human PC3 cells assessed as cell growth inhibition after 48 hrs by MTT assay. The format is functional, cell-based. The conditions noted are these: PC-3, 48 h.
Data set [2] concerns HeLa. Description: Cytotoxicity against human HeLa cells assessed as cell growth inhibition after 48 hrs by MTT assay. The format is functional, cell-based. In general terms: Tetrazolium assays rely on reduction of a dye to a coloured formazan, in cell work by metabolically active cells.
The test system of data set [3] is A549. Nature of the data set: Cytotoxicity against human A549 cells assessed as cell growth inhibition after 48 hrs by MTT assay. The settings on record: A549, 48 h. The format is functional, cell-based.
The subject of data set [4] is HT-1080. Nature of the data set: Cytotoxicity against human HT1080 cells assessed as cell growth inhibition after 48 hrs by MTT assay. The settings on record: HT-1080, 48 h. The data set is classed as functional, cell-based.
In data set [5] the test system is HEK-293T. Nature of the data set: Cytotoxicity against HEK293T cells assessed as cell growth inhibition after 48 hrs by MTT assay. The data set is classed as cell-based. The conditions noted are these: Homo sapiens.
Data set [6] relates to MDA-MB-231. Description: Cytotoxicity against human MDA-MB-231 cells assessed as cell growth inhibition after 48 hrs by MTT assay. The data set is classed as functional, cell-based. The conditions noted are these: MDA-MB-231, 48 h.
Data set [7] in a line: Selectivity index, ratio of IC50 for HEK293T cells to IC50 for human MDA-MB-231 cells. The conditions noted are these: HEK293T cells versus MDA-MB-231 cells, read-out: Ratio IC50. The format is toxicity.
A short description of data set [8]: Selectivity index, ratio of IC50 for HEK293T cells to IC50 for human PC3 cells. The conditions noted are these: HEK293T cells versus PC3 cells, read-out: Ratio IC50. The format is toxicity.
The nature of data set [9]: Selectivity index, ratio of IC50 for HEK293T cells to IC50 for human HeLa cells. The data set is classed as toxicity. The conditions noted are these: HEK293T cells versus HeLa cells, read-out: Ratio IC50.
A short description of data set [10]: Selectivity index, ratio of IC50 for HEK293T cells to IC50 for human A549 cells. The format is toxicity. The conditions noted are these: HEK293T cells versus A549 cells, read-out: Ratio IC50.
The nature of data set [11]: Selectivity index, ratio of IC50 for HEK293T cells to IC50 for human HT1080 cells. The format is toxicity. The conditions noted are these: HEK293T cells versus HT1080 cells, read-out: Ratio IC50.
Data set [12] deals with A549. Description: Antimigratory activity in human A549 cells assessed as reduction in wound healing at cytotoxic IC50 concentration after 24 to 48 hrs by phase contrast microscopy. The format is functional, cell-based. Summed up: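 A549 cells (5×10^5/well) grown 24 h to confluent monolayer, scratched with sterile 200 µL pipette tip, washed twice with PBS. Medium with compound at its IC50 added; untreated wells as control. Wound closure photographed by phase contrast microscopy at 0, 24 and 48 h in three or more random fields.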

The subject of data set [13] is A549. Description: Inhibition of filamentous actin polymerization in human A549 cells assessed as reduction in F-actin extension at the periphery at cytotoxic IC50 concentration after 24 hrs by rhodamine-phalloidin/Hoechst 33242 double staining based fluorescent microscopy. The format is cell-based. The procedure, abridged: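 A549 cells (1×10^6/well) grown on coverslips 24 h, treated 24 h at IC50 concentration, PBS-washed, fixed in 4% paraformaldehyde. Stained with rhodamine-phalloidin for F-actin and Hoechst 33242 for nuclei, mounted in anti-fade, imaged by fluorescence microscopy at 20X; DMSO-treated cells as control.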

Data set [14] relates to A549. Description: Induction of apoptosis in human A549 cells assessed as formation of fragmented nuclei at cytotoxic IC50 concentration after 24 hrs by Hoechst 33242-staining based fluorescent microscopy. The data set is classed as functional, cell-based. Summed up:
(§1)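 A549 cells (5×10^4/well) adhered 24 h on coverslips, exposed 24 h to IC50 concentration, fixed 10 min in 4% paraformaldehyde at 4 °C, stained with Hoechst 33242 (5 µg/mL) 30 min at room temperature. Nuclear morphology examined by fluorescence microscopy (ex 350/em 460 nm, 40x).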

The test system of data set [15] is A549. Description: Induction of apoptosis in human A549 cells assessed as formation of shrinked nuclei at cytotoxic IC50 concentration after 24 hrs by Hoechst 33242-staining based fluorescent microscopy. The format is functional, cell-based. The procedure, abridged: as §1
Data set [16] relates to A549. Nature of the data set: Induction of ROS production in human A549 cells at cytotoxic IC50 concentration after 24 hrs by DCFH-DA-dye based fluorescent microscopy. The format is functional, cell-based.
In data set [17] the test system is A549. Nature of the data set: Induction of apoptosis in human A549 cells assessed as loss of mitochondrial membrane potential at cytotoxic IC50 concentration after 24 hrs by rhodamine-123 dye based spectrofluorometery relative to control. The data set is classed as functional. The procedure, abridged: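 A549 cells (5×10^5 cells/mL) adhered overnight, treated 24 h at IC50 concentration, trypsinised, washed and stained with rhodamine-123 (10 µg/mL) in PBS 30 min at room temperature. After two PBS washes, fluorescence measured by spectrofluorometer versus DMSO control; mean ± SD of three independent experiments.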

The subject of data set [18] is A549. Nature of the data set: Induction of apoptosis in human A549 cells assessed as viable cells at cytotoxic IC50 concentration after 24 hrs by Annexin V-FITC/propidium iodide dual staining based flow cytometry (reference value: 84.8%). The format is functional. In general terms: Flow cytometry measures light scatter and fluorescence of single cells or particles in a stream.

The test system of data set [19] is A549. Nature of the data set: Induction of apoptosis in human A549 cells assessed as early apoptotic cells at cytotoxic IC50 concentration after 24 hrs by Annexin V-FITC/propidium iodide dual staining based flow cyclometry (reference value: 9.8%). The data set is classed as functional.
The test system of data set [20] is A549. Nature of the data set: Induction of apoptosis in human A549 cells assessed as late apoptotic cells at cytotoxic IC50 concentration after 24 hrs by Annexin V-FITC/propidium iodide dual staining based flow cytometry (reference value: 1.6%). The data set is classed as functional.
For data set [21], the system named is A549. Nature of the data set: Induction of apoptosis in human A549 cells assessed as necrotic cells at cytotoxic IC50 concentration after 24 hrs by Annexin V-FITC/propidium iodide dual staining based flow cytometry (reference value: 3.7%). The format is functional.

For `COc1ccc(-c2nc3cc(/C=C4\SC(=O)NC4=O)ccc3[nH]2)cc1OC`, the IC50 was 8.72 µM in data set [1]; 7.83 µM in [2]; 0.57 µM in [3]; 2.43 µM in [4]; 21.7 µM in [5]; 13.6 µM in data set [6].

Take `COc1ccc(-c2nc3cc(/C=C4\SC(=O)N(CC(=O)N5CCOCC5)C4=O)ccc3[nH]2)cc1OC`: the IC50 in [1] is > 50 µM; in data set [2], 7.51 µM; in data set [3] it was 8.93 µM; in data set [4], 3.32 µM; in data set [5], > 50 µM; in data set [6] it was > 50 µM.

`COc1cc(-c2nc3cc(/C=C4\SC(=O)NC4=O)ccc3[nH]2)ccc1OCC(C)C`: the IC50 in data set [1] came out at 2.98 µM; in data set [2], 5.22 µM; in data set [3], 5.11 µM; in [4] it was 4.45 µM; in data set [5] it was 14.1 µM; in data set [6], 7.78 µM.

Take `COc1cc(-c2nc3cc(/C=C4\SC(=O)N(CC(=O)N5CCCCC5)C4=O)ccc3[nH]2)cc(OC)c1OC`: the IC50 is 14.7 µM in data set [1]; 23.3 µM in data set [2]; 0.98 µM in [3]; 3.65 µM in data set [4]; 21.5 µM in data set [5]; 34.9 µM in [6].

Consider `COc1ccc(-c2nc3cc(/C=C4\SC(=O)N(CC(=O)c5ccccc5)C4=O)ccc3[nH]2)cc1OC`, for which the IC50 in data set [1] worked out at 0.43 µM; in data set [2], 7.48 µM; in [3] it was 0.74 µM; in data set [4], 0.59 µM; in data set [5] it was 27.8 µM; in data set [6], 2.04 µM.

Regarding `COc1cc(-c2nc3cc(/C=C4\SC(=O)N(CC(=O)c5ccccc5)C4=O)ccc3[nH]2)cc(OC)c1OC`, the IC50 is > 50 µM in data set [1]; 26.3 µM in [2]; 0.88 µM in [3]; 0.57 µM in data set [4]; 13.6 µM in data set [5]; > 50 µM in data set [6].

For the compound `COc1cc(-c2nc3cc(/C=C4\SC(=O)N(Cc5ccccc5)C4=O)ccc3[nH]2)cc(OC)c1OC`, the IC50 came to 2.5 µM in data set [1]; 0.95 µM in data set [2]; 0.67 µM in data set [3]; 0.66 µM in [4]; 8.21 µM in [5]; 2.29 µM in data set [6].

Turning to `COc1cc(-c2nc3cc(/C=C4\SC(=O)NC4=O)ccc3[nH]2)cc(OC)c1OC`, the IC50 is 12 µM in data set [1]; 1.67 µM in data set [2]; 3.57 µM in [3]; 3.12 µM in [4]; 13.6 µM in [5]; 6.83 µM in [6].

As for `COc1cc(-c2nc3cc(/C=C4\SC(=O)N(CC(=O)N5CCCC5)C4=O)ccc3[nH]2)cc(OC)c1OC`, the IC50 in data set [1] worked out at 8.37 µM; in data set [2] it was 4.78 µM; in [3], 0.91 µM; in [4], 2.47 µM; in data set [5], 12.7 µM; in data set [6] it was 2.88 µM.

For the compound `COc1cc(OC)c(-c2nc3cc(/C=C4\SC(=O)N(Cc5cccc(C)c5)C4=O)ccc3[nH]2)cc1OC`, the IC50 in data set [1] is 0.63 µM; in data set [2], 0.18 µM; in [3] it was 0.13 µM; in [4], 0.19 µM; in [5] it was 3.35 µM; in data set [6] it was 1.78 µM. The selectivity ratio is 1.9 in [7]; 5.3 in data set [8]; 18.6 in [9]; 25.8 in data set [10]; 17.6 in [11].

Regarding `COc1cc(OC)c(-c2nc3cc(/C=C4\SC(=O)NC4=O)ccc3[nH]2)cc1OC`, the half-inhibitory concentration (IC50) in [1] came out at 6.32 µM; in data set [2] it was 15.4 µM; in data set [3] it was 1.84 µM; in [4], 6.35 µM; in data set [5], 15.3 µM; in data set [6], 24.5 µM.

Consider `COc1cc(OC)c(-c2nc3cc(/C=C4\SC(=O)N(CC(=O)N5CCOCC5)C4=O)ccc3[nH]2)cc1OC`, for which the IC50 is 11.7 µM in data set [1]; 0.51 µM in data set [2]; 0.66 µM in [3]; 1.12 µM in data set [4]; 35.7 µM in data set [5]; 21.3 µM in data set [6].

Regarding `COc1cc(OC)c(-c2nc3cc(/C=C4\SC(=O)N(CC(=O)N5CCCCC5)C4=O)ccc3[nH]2)cc1OC`, the IC50 in data set [1] was > 50 µM; in data set [2] it was 6.89 µM; in data set [3] it was 14.5 µM; in data set [4] it was 8.76 µM; in [5], > 50 µM; in data set [6], > 50 µM.

In the case of `COc1cc(CN2C(=O)S/C(=C\c3ccc4[nH]c(-c5cc(OC)c(OC)c(OC)c5)nc4c3)C2=O)cc(OC)c1OC`, the concentration for half-maximal inhibition (IC50) in data set [1] turned out to be 10.2 µM; in data set [2], 2.24 µM; in [3] it was 0.53 µM; in [4], 0.98 µM; in data set [5] it was 16.6 µM; in data set [6], 0.27 µM.

As to `COc1ccc(-c2nc3cc(/C=C4\SC(=O)N(Cc5cc(OC)c(OC)c(OC)c5)C4=O)ccc3[nH]2)cc1OC`, the 50% inhibitory concentration (IC50) in [1] was > 50 µM; in [2], 0.32 µM; in data set [3], 0.13 µM; in data set [4], 0.27 µM; in data set [5], 6.76 µM; in data set [6], 29.1 µM. Also, the selectivity ratio in data set [9] came to 21.1; in [10] it was 52; in data set [11], 25.3. For the same compound, the outcome in [12], in data set [14], in data set [15] and in [16] was Active. For the same compound, the inhibition entry in data set [13] was “Active”. The Activity in [17] amounted to 31.6%; in data set [18], 63.5%; in [19], 25.1%; in data set [20], 8.7%; in data set [21], 2.7%.

Turning to `COc1cc(-c2nc3cc(/C=C4\SC(=O)N(Cc5cccc(C)c5)C4=O)ccc3[nH]2)cc(OC)c1OC`, the IC50 worked out at 4.37 µM in data set [1]; 1.44 µM in data set [2]; 0.93 µM in [3]; 4.58 µM in [4]; 18.9 µM in data set [5]; 3.26 µM in data set [6].

As for `COc1cc(-c2nc3cc(/C=C4\SC(=O)N(CC(=O)N5CCOCC5)C4=O)ccc3[nH]2)cc(OC)c1OC`, the IC50 in data set [1] turned out to be 5.94 µM; in [2] it was 16.3 µM; in data set [3], 2.93 µM; in [4] it was 1.68 µM; in data set [5], 18.8 µM; in data set [6], 14.9 µM.
